Assay results pooled from the literature.
Lines come from different studies, so protocols differ.
Target: Aurora kinase B (AURKB, Homo sapiens, UniProt Q96GD4)

| SMILES | assay | conditions | endpoint | result |
| --- | --- | --- | --- | --- |
| CN1CCN(C(=O)c2ccc(NC(=O)Nc3ccc(N(C)c4ccnc(Nc5ccc(CS(C)(=O)=O)cc5)n4)cc3)cc2)CC1 | binding, competition with immobilised ligand | 1 µM | remaining binding | 0.4% |
| CO[C@@H]1[C@H](N(C)C(=O)c2ccccc2)C[C@H]2O[C@]1(C)n1c3ccccc3c3c4c(c5c6ccccc6n2c5c31)C(=O)NC4 | enzyme activity, inhibitor | 1 µM | inhibition | 94% |
| COc1ccc2oc(-c3ccc4nc(N)oc4c3)c/c(=N\c3ccccc3NC(=O)CCN)c2c1 | cell-free assay | 1 µM | remaining signal | 99% |
| CCCCC(=O)Nc1ccc(-c2ccc3ncn(CCC)c(=O)c3c2)cn1 | binding, competition with immobilised ligand | 0.5 µM | remaining binding | 76% |
| CC(=O)ON=C1C=CC(=C(C#N)c2ccccc2)C=C1 | enzyme activity, inhibitor, ADP detection | 2 µM | activity vs control | 96% |
| C[C@H]1CC[C@H](n2c3cnccc3c3cnc(Nc4ccc5c(n4)CCN(C(=O)CO)C5)nc32)CC1 | cell-free assay, competition with immobilised ligand | 1 µM | remaining binding | 34% |
| Cc1cc(O)c(-c2ccc([C@@H](C)CN(C)C)cc2)c2c1[nH]c(=O)c1sccc12 | enzyme activity, inhibitor | 0.1 µM | inhibition | 21.5% |
| C#Cc1cc(-c2cc(Nc3nc(N[C@@H](C)c4ccc(F)cn4)ncc3Cl)n[nH]2)ccc1C=O | enzyme activity, inhibitor | 0.2 µM | inhibition | 16.6% |
| C#Cc1cnc(Nc2ccnc(CO)c2)nc1Nc1ccccc1S(C)(=O)=NC#N (stereo not drawn) | cell-free assay | 1 µM | remaining signal | < 10% |
| N#Cc1ccc(NC(=O)Nc2ccccc2)cc1 | cell-free assay, competition with immobilised ligand | 25 µM | remaining binding | 82% |
| C=CC(=O)N1CCC([C@@H]2CCNc3c(C(N)=O)c(-c4ccc(Oc5ccccc5)cc4)nn32)CC1 | enzyme activity, inhibitor | 1 µM | inhibition | 14% |
| C1=C/COCc2cc(ccc2OCCN2CCCC2)Nc2nccc(n2)-c2cccc(c2)COC/1 | binding | 0.1 µM | remaining binding | 100% |
